Experimental data taken from ChEMBL document CHEMBL5331146, “Evaluating Alkaline Phosphatase-Instructed Self-Assembly of d-Peptides for Selectively Inhibiting Ovarian Cancer Cells” (J Med Chem, 2023).
Calls of active or inactive are those of the source. Square brackets hold non-standard residues; d marks the D form. Peptide text beside a SMILES is read from it. * marks the point of attachment. d(pY) = N[C@H](Cc1ccc(OP(=O)(O)O)cc1)C(=O)O; Acetyl(2-naphthyl) = O=C(Cc1ccc2ccccc2c1)*

Tests used:
[1] = system: OVSAHO; test: Cytotoxicity against human OVSAHO cells assessed as inhibition of cell growth incubated for 72 hrs by MTT assay; format: functional, cell-based
Method in brief: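 OVSAHO cells incubated 72 h with each EISA substrate across a concentration series; viability measured and IC50 derived.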

[2] = system: OVSAHO; test: Cytotoxicity against human OVSAHO cells assessed as inhibition of cell growth at 1.25 to 5 uM incubated for 24 hrs by MTT assay relative to control; format: functional; set-up: scale not given: the % may be the effect or the level left; details: dose 1.25-5 µM
Method in brief: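 OVSAHO cells treated with doxorubicin alone at 1.25, 2.5 and 5 μM for 24 h; cell viability measured.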

[3] = Cytotoxicity against CHOK cells assessed as inhibition of cell growth incubated for 72 hrs by MTT assay; format: functional, cell-based; details: Cricetulus griseus
Method in brief: (§1)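 Cell viability after 72 h continuous exposure of each ovarian or CHO cell line to the substrate over a concentration series. IC50 is taken from the 72 h viability curves.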

[4] = Cytotoxicity against mouse GEMM 4306 cells assessed as inhibition of cell growth incubated for 72 hrs by MTT assay; format: functional, cell-based; details: GEMM 4306, 72 h; method in brief: as §1
[5] = Cytotoxicity against human A2780-Res cells assessed as inhibition of cell growth incubated for 72 hrs by MTT assay; format: functional, cell-based; method in brief: as §1
[6] = system: OVSAHO; test: Cytotoxicity against human OVSAHO cells assessed as cell viability at 20 uM incubated for 24 hrs in presence of doxorubicin by MTT assay (reference value: 120%); format: functional; details: read-out: Activity
[7] = system: OVSAHO; test: Cytotoxicity against human OVSAHO cells assessed as enhancement in cell growth inhibition at 20 uM incubated for 24 hrs in presence of 1.25 to 2.5 uM cisplatin by MTT assay; format: functional, cell-based
Method in brief: (§2)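 OVSAHO cells are co-treated for 24 h with the EISA substrate at a fixed 20 μM plus the partner drug over its concentration range. Viability is compared with substrate alone and drug alone. Significance is given as p thresholds (ns, *, **, ***).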

[8] = system: OVSAHO; test: Cytotoxicity against human OVSAHO cells assessed as enhancement in cell growth inhibition at 20 uM incubated for 24 hrs in presence of 1.25 to 5 uM 3-((4-(tert-butyl)phenyl)sulfonyl)acrylonitrile by MTT assay; format: functional, cell-based; method in brief: as §2
[9] = system: OVSAHO; test: Cytotoxicity against human OVSAHO cells assessed as enhancement in cell growth inhibition at 20 uM incubated for 24 hrs in presence of 50 to 200 nM methyl (5R,7R,8S)-7-hydroxy-8-methyl-15-oxo-5,6,7,8,14,15-hexahydro-13H-16-oxa-4b,8a,14-triaza-5,8-methanodibenzo[b,h]cycloocta[jkl]cyclopenta[e]-as-indacene-7-carboxylate by MTT assay; format: functional, cell-based; method in brief: as §2
[10] = system: OVSAHO; test: Cytotoxicity against human OVSAHO cells assessed as enhancement in cell growth inhibition at 20 uM incubated for 24 hrs in presence of 2.5 to 10 uM paclitaxel by MTT assay; format: functional, cell-based; method in brief: as §2
[11] = system: OVSAHO; test: Cytotoxicity against human OVSAHO cells assessed as enhancement in cell growth inhibition at 20 uM incubated for 24 hrs in presence of 0.5 to 2 uM 2-((4-(cyclopropanecarbonyl)piperazin-1-yl)methyl)benzo[d]isothiazol-3(2H)-one by MTT assay; format: functional, cell-based; method in brief: as §2
[12] = system: OVSAHO; test: Cytotoxicity against human OVSAHO cells assessed as enhancement in cell growth inhibition at 20 uM incubated for 24 hrs in presence of 1 to 20 uM ethyl (2-((cyanocarbonyl)(2,4-dimethoxyphenyl)amino)-2-(thiophen-2-yl)acetyl)glycinate by MTT assay; format: functional, cell-based; method in brief: as §2
[13] = system: OVSAHO; test: Cytotoxicity against human OVSAHO cells assessed as enhancement in cell growth inhibition at 20 uM incubated for 24 hrs in presence of 25 to 50 uM talazoparib by MTT assay; format: functional, cell-based; method in brief: as §2
[14] = system: OVSAHO; test: Cytotoxicity against human OVSAHO cells assessed as enhancement in cell growth inhibition at 20 uM incubated for 24 hrs in presence of 25 to 50 uM Bortezomib by MTT assay; format: functional, cell-based; method in brief: as §2
[15] = system: OVSAHO; test: Cytotoxicity against human OVSAHO cells assessed as enhancement in cell growth inhibition at <5 uM incubated for 24 to 72 hrs in presence of doxorubicin by MTT assay; format: functional, cell-based; details: time 24-72 hrs
Method in brief: (§3)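 OVSAHO cells are exposed to a series of substrate concentrations combined with doxorubicin, alongside each agent alone. Viability is read at 24 h, 48 h and 72 h. Single-agent doxorubicin was also run at 1.25, 2.5 and 5 μM. Significance is given as p thresholds.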

[16] = system: OVSAHO; test: Cytotoxicity against human OVSAHO cells assessed as enhancement in cell growth inhibition at 10 to 20 uM incubated for 24 to 72 hrs in presence of doxorubicin by MTT assay; format: functional, cell-based; details: dose 10-20 µM, time 24-72 hrs; method in brief: as §3

## COC(=O)CC[C@@H](NC(=O)[C@@H](Cc1ccc(OP(=O)(O)O)cc1)NC(=O)[C@@H](Cc1ccccc1)NC(=O)[C@@H](Cc1ccccc1)NC(=O)[C@@H](Cc1ccccc1)NC(=O)Cc1ccc2ccccc2c1)C(=O)OC
[1]
  IC50: > 200 µM

## COC(=O)CC[C@@H](NC(=O)[C@@H](Cc1ccc(OP(=O)(O)O)cc1)NC(=O)[C@@H](Cc1ccccc1)NC(=O)[C@@H](Cc1ccccc1)NC(=O)[C@H](CC(C)C)NC(=O)Cc1ccc2ccccc2c1)C(=O)OC
[1]
  IC50: 46.9 µM

## COC(=O)CC[C@@H](NC(=O)[C@@H](Cc1ccc(OP(=O)(O)O)cc1)NC(=O)[C@@H](Cc1ccccc1)NC(=O)[C@@H](Cc1ccccc1)NC(=O)[C@@H](CC(C)C)NC(=O)Cc1ccc2ccccc2c1)C(=O)OC
[1]
  IC50: > 200 µM

## COC(=O)CC[C@@H](NC(=O)[C@@H](Cc1ccc(OP(=O)(O)O)cc1)NC(=O)[C@H](CC(C)C)NC(=O)[C@@H](Cc1ccccc1)NC(=O)[C@@H](Cc1ccccc1)NC(=O)Cc1ccc2ccccc2c1)C(=O)OC
[1]
  IC50: 70.5 µM

## COc1cccc2c1C(=O)c1c(O)c3c(c(O)c1C2=O)C[C@@](O)(C(=O)CO)C[C@@H]3O[C@H]1C[C@H](N)[C@H](O)[C@H](C)O1 [DOXORUBICIN]
[2]
  Activity: ~75%

## COC(=O)CC[C@@H](NC(=O)[C@@H](Cc1ccc(OP(=O)(O)O)cc1)NC(=O)[C@@H](Cc1ccccc1)NC(=O)[C@@H](Cc1ccccc1)NC(=O)Cc1ccc2ccccc2c1)C(=O)OC ({Acetyl(2-naphthyl)}-[dF][dF][d(pY)][dE](OMe)-OMe)
[3]
  IC50: > 200 µM
[4]
  IC50: > 200 µM
[5]
  IC50: > 200 µM
[6]
  viability at 20 µM: 20%
[7]
  Activity: Active
[8]
  Activity: Active
[9]
  Activity: Active
[10]
  Activity: inactive
[11]
  Activity: inactive
[12]
  Activity: inactive
[13]
  Activity: inactive
[14]
  Activity: inactive
[15]
  Activity: inactive
[16]
  Activity: Active
